Here are results for 18 molecules from ChEMBL document CHEMBL3352570, “ST7612AA1, a thioacetate-ω(γ-lactam carboxamide) derivative selected from a novel generation of oral HDAC inhibitors” (J Med Chem, 2014).

For one assay, the target named is Histone deacetylase 1 (Homo sapiens, UniProt Q13547). Put plainly: Inhibition of HDAC1 (unknown origin) using fluorogenic tetrapeptide RHKK(Ac) substrate by fluorescence assay.
The target in the next assay is Histone deacetylase 3 (Homo sapiens, UniProt O15379). The assay can be described thus: Inhibition of HDAC3 (unknown origin) using fluorogenic tetrapeptide RHKK(Ac) substrate by fluorescence assay.
For assay [1], the target named is T1, Protein deacetylase HDAC6 (Homo sapiens, UniProt Q9UBN7).
T1 sequence (Q9UBN7 whole entry): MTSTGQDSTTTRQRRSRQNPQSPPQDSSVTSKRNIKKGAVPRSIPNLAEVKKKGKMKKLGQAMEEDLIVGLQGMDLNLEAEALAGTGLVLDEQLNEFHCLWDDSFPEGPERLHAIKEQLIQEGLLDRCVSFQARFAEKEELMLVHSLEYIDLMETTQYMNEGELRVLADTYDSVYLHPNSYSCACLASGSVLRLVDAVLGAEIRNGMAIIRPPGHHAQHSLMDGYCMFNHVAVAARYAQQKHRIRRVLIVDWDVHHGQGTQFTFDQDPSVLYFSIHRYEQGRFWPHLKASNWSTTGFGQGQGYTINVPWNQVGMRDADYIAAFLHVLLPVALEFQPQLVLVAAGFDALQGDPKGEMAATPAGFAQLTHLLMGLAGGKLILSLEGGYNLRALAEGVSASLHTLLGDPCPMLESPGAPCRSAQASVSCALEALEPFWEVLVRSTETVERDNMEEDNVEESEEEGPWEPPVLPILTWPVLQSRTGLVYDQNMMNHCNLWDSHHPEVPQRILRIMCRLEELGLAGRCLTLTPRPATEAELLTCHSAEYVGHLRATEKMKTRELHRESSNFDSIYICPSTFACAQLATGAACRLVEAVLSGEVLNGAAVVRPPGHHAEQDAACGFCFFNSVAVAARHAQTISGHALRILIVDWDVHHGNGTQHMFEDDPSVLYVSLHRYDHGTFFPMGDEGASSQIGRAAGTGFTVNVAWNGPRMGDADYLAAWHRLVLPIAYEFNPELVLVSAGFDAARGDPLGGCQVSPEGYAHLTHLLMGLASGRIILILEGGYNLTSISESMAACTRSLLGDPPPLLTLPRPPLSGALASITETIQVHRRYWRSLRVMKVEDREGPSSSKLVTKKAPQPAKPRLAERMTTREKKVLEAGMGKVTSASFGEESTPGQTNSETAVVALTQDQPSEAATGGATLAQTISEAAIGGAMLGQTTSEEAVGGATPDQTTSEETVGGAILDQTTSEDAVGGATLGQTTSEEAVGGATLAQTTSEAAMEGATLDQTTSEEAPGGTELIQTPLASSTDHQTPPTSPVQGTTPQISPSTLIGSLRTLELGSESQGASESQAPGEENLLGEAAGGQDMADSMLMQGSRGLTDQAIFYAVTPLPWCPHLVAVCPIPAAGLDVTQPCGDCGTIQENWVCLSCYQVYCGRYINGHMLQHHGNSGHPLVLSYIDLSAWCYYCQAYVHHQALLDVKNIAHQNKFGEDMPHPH
Put plainly: Inhibition of HDAC6 (unknown origin) using fluorogenic tetrapeptide RHKK(Ac) substrate by fluorescence assay.

For another assay, the target named is T2, Histone deacetylase 8 (Homo sapiens, UniProt Q9BY41).
T2 sequence (Q9BY41 whole entry): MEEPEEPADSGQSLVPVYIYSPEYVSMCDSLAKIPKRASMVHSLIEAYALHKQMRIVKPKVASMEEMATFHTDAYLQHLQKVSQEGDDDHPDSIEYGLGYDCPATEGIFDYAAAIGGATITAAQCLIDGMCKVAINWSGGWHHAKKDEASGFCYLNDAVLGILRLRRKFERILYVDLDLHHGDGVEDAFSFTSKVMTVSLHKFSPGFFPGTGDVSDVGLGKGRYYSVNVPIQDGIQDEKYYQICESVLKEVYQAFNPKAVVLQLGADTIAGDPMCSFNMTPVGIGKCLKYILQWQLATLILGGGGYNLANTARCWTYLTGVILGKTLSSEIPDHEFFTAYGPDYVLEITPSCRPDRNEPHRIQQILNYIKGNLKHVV
The assay can be described thus: Inhibition of HDAC8 (unknown origin) using fluorogenic tetrapeptide RHK(Ac)K(Ac) substrate by fluorescence assay.

The target in assay [2] is T3, Polyamine deacetylase HDAC10 (Homo sapiens, UniProt Q969S8).
T3 sequence (Q969S8 whole entry): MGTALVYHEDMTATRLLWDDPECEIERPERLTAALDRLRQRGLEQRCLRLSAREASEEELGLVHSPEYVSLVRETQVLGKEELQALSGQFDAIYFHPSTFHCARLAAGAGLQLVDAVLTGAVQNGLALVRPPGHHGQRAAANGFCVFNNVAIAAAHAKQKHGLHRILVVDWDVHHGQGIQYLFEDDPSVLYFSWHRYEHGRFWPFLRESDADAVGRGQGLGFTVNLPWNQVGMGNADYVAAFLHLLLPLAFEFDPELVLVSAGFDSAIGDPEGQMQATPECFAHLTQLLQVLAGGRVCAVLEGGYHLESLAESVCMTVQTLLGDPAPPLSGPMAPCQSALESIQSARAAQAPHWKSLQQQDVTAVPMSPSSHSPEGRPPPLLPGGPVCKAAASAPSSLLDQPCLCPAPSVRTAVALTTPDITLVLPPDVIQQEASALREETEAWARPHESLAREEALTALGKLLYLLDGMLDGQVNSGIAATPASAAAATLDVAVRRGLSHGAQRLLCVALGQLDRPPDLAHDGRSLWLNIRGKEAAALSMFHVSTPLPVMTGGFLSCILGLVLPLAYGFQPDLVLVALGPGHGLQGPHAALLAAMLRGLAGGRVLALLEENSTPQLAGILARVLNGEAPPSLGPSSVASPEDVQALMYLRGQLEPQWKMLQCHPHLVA
The assay can be described thus: Inhibition of HDAC10 (unknown origin) using fluorogenic tetrapeptide RHKK(Ac) substrate by fluorescence assay.

The target in a further assay is T4, Histone deacetylase 11 (Homo sapiens, UniProt Q96DB2).
T4 sequence (Q96DB2 whole entry): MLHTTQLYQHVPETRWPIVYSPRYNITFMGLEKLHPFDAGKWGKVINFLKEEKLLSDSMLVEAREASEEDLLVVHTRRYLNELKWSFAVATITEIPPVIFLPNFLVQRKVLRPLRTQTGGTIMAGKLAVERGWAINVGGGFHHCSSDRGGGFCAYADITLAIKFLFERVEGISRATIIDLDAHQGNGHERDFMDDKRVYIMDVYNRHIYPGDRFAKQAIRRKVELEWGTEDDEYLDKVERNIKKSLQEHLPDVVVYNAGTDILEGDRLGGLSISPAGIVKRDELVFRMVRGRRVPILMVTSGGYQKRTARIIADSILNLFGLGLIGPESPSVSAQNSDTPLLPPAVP
The assay can be described thus: Inhibition of HDAC11 (unknown origin) using fluorogenic tetrapeptide RHKK(Ac) substrate by fluorescence assay.

The target in assay [3] is T5, Histone deacetylase 2 (Homo sapiens, UniProt Q92769). The assay can be described thus: Inhibition of HDAC2 (unknown origin) using fluorogenic tetrapeptide RHKK(Ac) substrate at <50 uM by fluorescence assay. The procedure, abridged:
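Fluorogenic assay with the tetrapeptide RHKK(Ac) substrate (p53 residues 379–382) at 50 μM.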

The next assay relates to NCI-H460. The assay can be described thus: Cytotoxicity against human NCI-H460 cells after 24 hrs by SRB assay. The class given is functional, cell-based. The following applies: NCI-H460, 24 h. A digest of the protocol:
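NCI-H460 cells were grown in RPMI-1640 with L-glutamine, 10% heat-inactivated FCS and 50 μg/mL gentamicin. Cells were seeded at about 10% confluence and allowed to recover for 24 h. They were exposed to varying concentrations for 24 h, washed, then cultured a further 48 h. Surviving cells were measured by SRB. IC50 is the 50% reduction in cell number versus vehicle, from dose–response curve fitting; means of at least three experiments.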

In assay [4] the target is T5, Histone deacetylase 2. The assay can be described thus: Inhibition of HDAC2 (unknown origin) using fluorogenic tetrapeptide RHKK(Ac) substrate by fluorescence assay.

Active and inactive are the calls of the source. No cut-off for these calls is given here.

Histone deacetylase 1, sequence (Q13547 whole entry): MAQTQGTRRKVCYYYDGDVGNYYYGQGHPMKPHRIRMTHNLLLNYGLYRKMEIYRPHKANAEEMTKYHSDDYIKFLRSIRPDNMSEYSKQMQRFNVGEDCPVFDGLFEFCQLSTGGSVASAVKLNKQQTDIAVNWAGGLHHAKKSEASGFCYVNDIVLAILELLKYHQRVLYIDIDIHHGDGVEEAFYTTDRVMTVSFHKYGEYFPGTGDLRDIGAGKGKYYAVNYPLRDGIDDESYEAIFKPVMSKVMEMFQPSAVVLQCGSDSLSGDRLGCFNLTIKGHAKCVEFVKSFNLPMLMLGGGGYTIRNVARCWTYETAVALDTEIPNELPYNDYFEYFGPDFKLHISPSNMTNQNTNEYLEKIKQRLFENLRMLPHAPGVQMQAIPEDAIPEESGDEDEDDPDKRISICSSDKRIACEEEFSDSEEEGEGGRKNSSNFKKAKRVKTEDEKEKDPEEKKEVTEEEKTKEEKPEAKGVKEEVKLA
Histone deacetylase 3, sequence (O15379 whole entry): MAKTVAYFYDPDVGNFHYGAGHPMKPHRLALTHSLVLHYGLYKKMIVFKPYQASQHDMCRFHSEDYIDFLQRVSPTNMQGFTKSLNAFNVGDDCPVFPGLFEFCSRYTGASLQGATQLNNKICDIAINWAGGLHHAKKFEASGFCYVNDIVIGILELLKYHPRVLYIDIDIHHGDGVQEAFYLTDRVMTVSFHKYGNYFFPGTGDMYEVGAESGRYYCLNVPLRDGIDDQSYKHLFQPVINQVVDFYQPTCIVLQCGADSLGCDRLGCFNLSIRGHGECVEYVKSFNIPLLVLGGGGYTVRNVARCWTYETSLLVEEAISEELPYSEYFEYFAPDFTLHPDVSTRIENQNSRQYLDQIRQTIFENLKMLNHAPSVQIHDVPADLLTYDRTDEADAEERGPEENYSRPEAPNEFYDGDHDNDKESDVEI
T5 sequence (Q92769 whole entry, the tested form may be a part): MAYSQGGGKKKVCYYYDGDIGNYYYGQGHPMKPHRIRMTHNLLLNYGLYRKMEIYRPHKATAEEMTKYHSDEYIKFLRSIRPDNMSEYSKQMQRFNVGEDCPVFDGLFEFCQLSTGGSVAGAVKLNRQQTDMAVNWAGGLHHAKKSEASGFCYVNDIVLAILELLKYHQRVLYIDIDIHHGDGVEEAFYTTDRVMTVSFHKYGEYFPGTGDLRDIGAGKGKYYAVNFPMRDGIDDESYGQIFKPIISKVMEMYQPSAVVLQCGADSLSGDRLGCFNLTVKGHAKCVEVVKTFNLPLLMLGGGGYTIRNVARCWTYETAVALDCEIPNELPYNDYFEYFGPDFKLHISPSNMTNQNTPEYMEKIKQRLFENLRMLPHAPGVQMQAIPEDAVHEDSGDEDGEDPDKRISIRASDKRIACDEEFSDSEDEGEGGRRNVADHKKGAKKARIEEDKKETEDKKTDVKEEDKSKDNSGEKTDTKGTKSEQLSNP

Broadly, the IC50 is the concentration that inhibits the measured activity by half. Read a high IC50 as a need for much substance. As to `O=C1CCC[C@@H](C(=O)N[C@@H](CCCCCS)C(=O)N2CCc3ccccc3C2)N1`, the IC50 against Histone deacetylase 1 amounted to 2900 nM; on Histone deacetylase 3, 6330 nM; in assay [1], 582 nM; on Histone deacetylase 8, 2230 nM; in [2] it was 6000 nM; against Histone deacetylase 11, 293 nM. The inhibition result at Histone deacetylase 2 [3] was “inactive”.
For the molecule `CC(=O)SCCCCC[C@H](NC(=O)[C@@H]1CCCC(=O)N1)C(=O)Nc1cccc(C)c1`, the IC50 in the assay on NCI-H460 was found to be 60 nM.
In the case of `CC(=O)SCCCCC[C@H](NC(=O)[C@H]1CCC(=O)N1)C(=O)Nc1cccc(C(F)(F)F)c1`, in the assay on NCI-H460, half-maximal inhibition (IC50) required 30 nM.
Turning to `Cc1ccc(NC(=O)[C@H](CCCCCS)NC(=O)[C@@H]2CCCC(=O)N2)cc1`, the IC50 at Histone deacetylase 1 is 8 nM; against Histone deacetylase 2 [4], 60 nM; at Histone deacetylase 3, 3 nM; in [1] it was 2 nM; on Histone deacetylase 8, 360 nM; in assay [2], 4 nM. The same molecule displayed an IC50 at Histone deacetylase 11 of 3 nM.
In the assay on NCI-H460, `CC(=O)SCCCCC[C@H](NC(=O)[C@H]1CCCC(=O)N1)C(=O)Nc1ccccc1` gave an IC50 of 100 nM.
As for `CN1C(=O)CC[C@@H]1C(=O)N[C@@H](CCCCCS)C(=O)Nc1ccccc1`, the IC50 against Histone deacetylase 1 is 58 nM; against Histone deacetylase 2 [4], 103 nM; on Histone deacetylase 3 it was 49 nM; in assay [1] it was 5 nM; against Histone deacetylase 8, 545 nM; in assay [2], 116 nM. On Histone deacetylase 11, this molecule showed an IC50 of 67 nM.
`CC(=O)SCCCCC[C@H](NC(=O)[C@@H]1CCC(=O)N1)C(=O)Nc1cccc(C)c1` had an IC50 with NCI-H460 of 60 nM.
With `CC(=O)SCCCCC[C@H](NC(=O)[C@H]1CCC(=O)N1)C(=O)Nc1cccc(C)c1`, the IC50 in the assay on NCI-H460 was 40 nM.
For the molecule `O=C1NC[C@@H](c2ccccc2)[C@H]1C(=O)N[C@@H](CCCCCS)C(=O)Nc1ccccc1`, the IC50 against Histone deacetylase 1 worked out at 74 nM; against Histone deacetylase 2 [4], 1900 nM; on Histone deacetylase 3 it was 72 nM; in assay [1], 35 nM; at Histone deacetylase 8 it was 2570 nM; in assay [2], 14 nM. This molecule displayed an IC50 at Histone deacetylase 11 of 24 nM.
Regarding `O=C1C[C@@H](C(=O)N[C@@H](CCCCCS)C(=O)Nc2ccccc2)N1`, the IC50 came to 8 nM at Histone deacetylase 1; 68 nM against Histone deacetylase 2 [4]; 8 nM on Histone deacetylase 3; 2 nM in [1]; 61 nM against Histone deacetylase 8; 9 nM in [2]. Besides, 10 nM corresponded to half-maximal inhibition on Histone deacetylase 11 (IC50).
`O=C1CCC[C@@H](C(=O)N[C@@H](CCCCCS)C(=O)NCc2ccc(C(F)(F)F)cc2)N1`: the IC50 against Histone deacetylase 1 is 386 nM; on Histone deacetylase 2 [4], 1770 nM; on Histone deacetylase 3 it was 475 nM; in assay [1], 139 nM; against Histone deacetylase 8, 23 nM; in [2], 310 nM. Further, the IC50 against Histone deacetylase 11 was 140 nM.
For the molecule `O=C(CCCCCCS)NCc1cccc(OCc2ccccc2)c1`, the IC50 amounted to 3160 nM against Histone deacetylase 1; 14000 nM against Histone deacetylase 2 [4]; 2950 nM against Histone deacetylase 3; 1770 nM in assay [1]; 904 nM against Histone deacetylase 8; 2990 nM in [2]. Besides, the IC50 against Histone deacetylase 11 amounted to 1840 nM.
In the case of `Cc1cccc(NC(=O)[C@H](CCCCCS)NC(=O)[C@H]2CCC(=O)N2C)c1`, the IC50 is 3 nM on Histone deacetylase 1; 5 nM against Histone deacetylase 2 [4]; 5 nM against Histone deacetylase 3; 1 nM in assay [1]; 99 nM on Histone deacetylase 8; 2 nM in [2]. Half-maximal inhibition on Histone deacetylase 11 (IC50) required 12 nM.
Turning to `O=C1NCCC[C@H]1C(=O)N[C@@H](CCCCCS)C(=O)Nc1ccccc1`, the IC50 at Histone deacetylase 1 came to 7 nM; at Histone deacetylase 2 [4], 28 nM; at Histone deacetylase 3 it was 3 nM; in [1], 1 nM; at Histone deacetylase 8 it was 62 nM; in assay [2], 9 nM. At Histone deacetylase 11, this molecule had an IC50 of 9 nM.
On to `O=C1CCC[C@@H](C(=O)N[C@@H](CCCCCSSCCCCC[C@H](NC(=O)[C@@H]2CCCC(=O)N2)C(=O)Nc2ccccc2)C(=O)Nc2ccccc2)N1`, for which the IC50 in the assay on NCI-H460 amounted to 5400 nM.
As for `Cc1cccc(CCNC(=O)[C@H](CCCCCS)NC(=O)[C@@H]2CCCC(=O)N2)c1`, the IC50 amounted to 92 nM at Histone deacetylase 1; 601 nM on Histone deacetylase 2 [4]; 122 nM on Histone deacetylase 3; 15 nM in assay [1]; 17 nM against Histone deacetylase 8; 81 nM in assay [2]. At Histone deacetylase 11, 82 nM corresponded to half-maximal inhibition (IC50).
Regarding `O=C(CCCCCCS)NCc1ccc(C(F)(F)F)cc1`, the IC50 amounted to 5960 nM against Histone deacetylase 1; 19400 nM against Histone deacetylase 2 [4]; 2710 nM at Histone deacetylase 3; 5300 nM in assay [1]; 373 nM on Histone deacetylase 8; 6290 nM in [2]. For the same molecule, on Histone deacetylase 11, the IC50 came to 2070 nM.
`Cc1cccc(CCNC(=O)CCCCCCS)c1`: the IC50 at Histone deacetylase 1 was found to be 3210 nM; at Histone deacetylase 2 [4], 10700 nM; against Histone deacetylase 3 it was 2600 nM; in assay [1], 2710 nM; at Histone deacetylase 8 it was 246 nM; in assay [2], 3930 nM. For the same molecule, the IC50 on Histone deacetylase 11 came out at 1870 nM.
